Data reported in ChEMBL document CHEMBL2429837, “Identification of cryptotanshinone as an inhibitor of oncogenic protein tyrosine phosphatase SHP2 (PTPN11)” (J Med Chem, 2013).

What was measured:
[1] = target: Tyrosine-protein phosphatase non-receptor type 6 (Homo sapiens, UniProt P29350); test: Inhibition of GST-tagged SHP1 PTP domain (unknown origin) using phospho-EGFR Asp-Ala-Asp-Glu-Tyr[PO3H2]-Leu-Ile-Pro-Gln-Gln-Gly as substrate preincubated for 30 mins before substrate addition measured after 30 mins by phosphatase activity assay
Chain of Tyrosine-protein phosphatase non-receptor type 6 (P29350 whole entry, the tested form may be a part): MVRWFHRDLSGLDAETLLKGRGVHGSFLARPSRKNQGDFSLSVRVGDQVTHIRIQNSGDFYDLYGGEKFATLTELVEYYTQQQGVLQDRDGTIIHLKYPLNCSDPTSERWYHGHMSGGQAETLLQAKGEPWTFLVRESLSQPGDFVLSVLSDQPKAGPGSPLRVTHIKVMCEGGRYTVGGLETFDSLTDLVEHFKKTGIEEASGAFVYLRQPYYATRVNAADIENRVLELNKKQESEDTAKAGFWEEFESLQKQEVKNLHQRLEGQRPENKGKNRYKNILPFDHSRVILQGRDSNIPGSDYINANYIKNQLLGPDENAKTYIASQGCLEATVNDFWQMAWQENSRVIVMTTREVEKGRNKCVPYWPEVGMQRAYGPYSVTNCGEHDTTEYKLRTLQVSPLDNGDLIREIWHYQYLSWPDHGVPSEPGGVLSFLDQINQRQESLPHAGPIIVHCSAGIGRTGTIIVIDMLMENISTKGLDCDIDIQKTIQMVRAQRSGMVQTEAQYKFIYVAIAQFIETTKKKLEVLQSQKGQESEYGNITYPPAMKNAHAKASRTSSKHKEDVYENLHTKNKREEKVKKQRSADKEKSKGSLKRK
Method in brief: (§1)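 In-house SHP1 or purchased GST-CD45 cytoplasmic domain, GST-LAR, GST-TC-PTP preincubated with compound (6 concentrations) in 25 mM Tris-HCl pH 7.4, 50 mM NaCl, 5 mM DTT, 2.5 mM EDTA, room temperature 30 min. Phospho-EGFR pTyr1018 peptide added to 0.2 mM final, 30°C 30 min; released phosphate by Malachite Green, OD620. Three independent experiments.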

[2] = target: T1, Tyrosine-protein phosphatase non-receptor type 11 (Homo sapiens, UniProt Q06124); test: Inhibition of GST-tagged SHP2 PTP domain (unknown origin) using phospho-EGFR Asp-Ala-Asp-Glu-Tyr[PO3H2]-Leu-Ile-Pro-Gln-Gln-Gly as substrate preincubated for 30 mins before substrate addition measured after 30 mins by phosphatase activity assay
T1 sequence (Q06124 whole entry): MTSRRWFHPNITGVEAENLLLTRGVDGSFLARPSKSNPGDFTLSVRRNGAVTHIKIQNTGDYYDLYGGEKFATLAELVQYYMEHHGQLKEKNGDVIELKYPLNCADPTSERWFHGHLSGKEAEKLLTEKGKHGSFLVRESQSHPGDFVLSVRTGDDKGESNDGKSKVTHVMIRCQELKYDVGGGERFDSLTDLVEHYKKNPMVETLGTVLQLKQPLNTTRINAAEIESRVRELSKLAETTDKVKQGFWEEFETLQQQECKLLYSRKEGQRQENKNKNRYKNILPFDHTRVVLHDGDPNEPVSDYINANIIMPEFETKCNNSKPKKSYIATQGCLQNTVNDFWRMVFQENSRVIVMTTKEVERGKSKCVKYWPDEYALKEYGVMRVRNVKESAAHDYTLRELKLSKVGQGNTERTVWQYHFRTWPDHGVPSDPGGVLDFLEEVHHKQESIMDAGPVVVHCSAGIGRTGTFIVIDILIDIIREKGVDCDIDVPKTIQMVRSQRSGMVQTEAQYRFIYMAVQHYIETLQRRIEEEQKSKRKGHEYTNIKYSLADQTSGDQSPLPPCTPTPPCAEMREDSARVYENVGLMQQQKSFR
Method in brief: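 GST-SHP2 PTP domain fusion, purified in-house, 0.5 µg per reaction. Buffer 25 mM Tris-HCl pH 7.4, 50 mM NaCl, 5 mM DTT, 2.5 mM EDTA. Inhibitor pre-incubation at room temperature; substrate 0.2 mM final; reaction at 30°C. Free phosphate by Malachite Green, OD620 read after 10 min. IC50 from 6 (or 5) concentrations, three independent experiments.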

[3] = target: T2, Receptor-type tyrosine-protein phosphatase C (Homo sapiens, UniProt P08575); test: Inhibition of GST-tagged CD45 (unknown origin) using phospho-EGFR Asp-Ala-Asp-Glu-Tyr[PO3H2]-Leu-Ile-Pro-Gln-Gln-Gly as substrate preincubated for 30 mins before substrate addition measured after 30 mins by phosphatase activity assay; method in brief: as §1
T2 sequence (P08575 whole entry): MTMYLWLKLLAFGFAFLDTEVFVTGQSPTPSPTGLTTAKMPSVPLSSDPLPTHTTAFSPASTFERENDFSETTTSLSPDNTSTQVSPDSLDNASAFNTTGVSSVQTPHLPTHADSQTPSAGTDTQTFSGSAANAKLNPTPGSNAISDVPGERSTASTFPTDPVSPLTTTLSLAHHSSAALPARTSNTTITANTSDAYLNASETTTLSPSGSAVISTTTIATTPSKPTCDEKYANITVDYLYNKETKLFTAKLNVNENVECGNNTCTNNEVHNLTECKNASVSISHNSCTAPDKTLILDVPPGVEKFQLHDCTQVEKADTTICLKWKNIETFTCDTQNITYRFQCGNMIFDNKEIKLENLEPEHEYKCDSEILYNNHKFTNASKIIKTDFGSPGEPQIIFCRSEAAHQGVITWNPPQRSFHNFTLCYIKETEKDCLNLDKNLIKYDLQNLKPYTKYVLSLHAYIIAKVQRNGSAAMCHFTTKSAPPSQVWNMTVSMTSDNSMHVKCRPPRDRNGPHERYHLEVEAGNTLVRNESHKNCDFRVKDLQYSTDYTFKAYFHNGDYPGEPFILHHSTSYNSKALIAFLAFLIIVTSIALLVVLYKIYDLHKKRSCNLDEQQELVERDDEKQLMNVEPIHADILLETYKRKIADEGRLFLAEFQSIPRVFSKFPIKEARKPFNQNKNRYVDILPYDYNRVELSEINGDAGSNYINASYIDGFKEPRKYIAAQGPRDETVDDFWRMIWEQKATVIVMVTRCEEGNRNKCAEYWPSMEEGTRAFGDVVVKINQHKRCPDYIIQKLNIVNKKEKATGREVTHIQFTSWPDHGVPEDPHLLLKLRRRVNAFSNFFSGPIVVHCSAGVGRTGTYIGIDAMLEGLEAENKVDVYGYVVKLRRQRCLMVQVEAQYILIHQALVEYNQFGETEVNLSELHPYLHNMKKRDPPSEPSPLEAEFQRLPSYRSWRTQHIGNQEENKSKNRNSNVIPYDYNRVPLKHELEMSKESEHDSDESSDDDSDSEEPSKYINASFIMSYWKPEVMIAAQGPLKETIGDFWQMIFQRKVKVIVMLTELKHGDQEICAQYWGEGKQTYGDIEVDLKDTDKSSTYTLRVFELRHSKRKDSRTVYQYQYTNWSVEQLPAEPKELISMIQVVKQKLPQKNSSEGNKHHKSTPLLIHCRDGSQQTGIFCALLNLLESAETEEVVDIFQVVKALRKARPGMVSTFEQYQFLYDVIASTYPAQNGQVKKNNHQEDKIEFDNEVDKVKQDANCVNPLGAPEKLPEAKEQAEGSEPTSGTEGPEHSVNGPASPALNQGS

[4] = Growth inhibition of IL3-stimulated mouse BA/F3 cells after 48 hrs by CellTiter 96 assay; type: functional, cell-based; conditions: BaF3, 48 h
Method in brief: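 Ba/F3 cells seeded 5 × 10^3 per well in RPMI-1640 with 10% FBS and mouse IL-3 (1.0 ng/mL), grown overnight, then exposed to compound or matching DMSO for 48 h. Viable cells counted by tetrazolium-based one-solution proliferation reagent. Triplicates per experiment, three experiments; mean±S.E.M.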

[5] = target: Tyrosine-protein phosphatase non-receptor type 11 (Homo sapiens, UniProt Q06124, E76K); test: Inhibition of GST-tagged full-length SHP2 E76K mutant (unknown origin) using phospho-EGFR Asp-Ala-Asp-Glu-Tyr[PO3H2]-Leu-Ile-Pro-Gln-Gln-Gly as substrate preincubated for 30 mins before substrate addition measured after 30 mins by phosphatase activity assay
Chain of Tyrosine-protein phosphatase non-receptor type 11 (Homo sapiens, UniProt Q06124, E76K) (Q06124 as listed by the source E76K): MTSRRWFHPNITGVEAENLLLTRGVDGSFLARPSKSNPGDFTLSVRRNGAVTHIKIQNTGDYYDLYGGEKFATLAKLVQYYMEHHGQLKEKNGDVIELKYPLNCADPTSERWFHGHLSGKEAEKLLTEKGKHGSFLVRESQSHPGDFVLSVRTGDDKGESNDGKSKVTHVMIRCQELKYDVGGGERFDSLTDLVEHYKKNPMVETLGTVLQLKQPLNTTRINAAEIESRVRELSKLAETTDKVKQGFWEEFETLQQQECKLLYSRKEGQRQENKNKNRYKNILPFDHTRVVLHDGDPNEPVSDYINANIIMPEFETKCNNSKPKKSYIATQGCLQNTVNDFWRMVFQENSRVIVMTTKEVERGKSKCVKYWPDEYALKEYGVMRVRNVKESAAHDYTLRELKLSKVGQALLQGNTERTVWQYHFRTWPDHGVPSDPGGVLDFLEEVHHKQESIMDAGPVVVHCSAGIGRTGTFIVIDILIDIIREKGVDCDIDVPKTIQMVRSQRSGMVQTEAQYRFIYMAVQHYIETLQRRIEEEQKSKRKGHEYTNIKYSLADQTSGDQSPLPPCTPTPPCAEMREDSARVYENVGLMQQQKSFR

[6] = target: T3, Tyrosine-protein phosphatase non-receptor type 2 (Homo sapiens, UniProt P17706); test: Inhibition of GST-tagged TC-PTP (unknown origin) using phospho-EGFR Asp-Ala-Asp-Glu-Tyr[PO3H2]-Leu-Ile-Pro-Gln-Gln-Gly as substrate preincubated for 30 mins before substrate addition measured after 30 mins by phosphatase activity assay; method in brief: as §1
T3 sequence (P17706 whole entry): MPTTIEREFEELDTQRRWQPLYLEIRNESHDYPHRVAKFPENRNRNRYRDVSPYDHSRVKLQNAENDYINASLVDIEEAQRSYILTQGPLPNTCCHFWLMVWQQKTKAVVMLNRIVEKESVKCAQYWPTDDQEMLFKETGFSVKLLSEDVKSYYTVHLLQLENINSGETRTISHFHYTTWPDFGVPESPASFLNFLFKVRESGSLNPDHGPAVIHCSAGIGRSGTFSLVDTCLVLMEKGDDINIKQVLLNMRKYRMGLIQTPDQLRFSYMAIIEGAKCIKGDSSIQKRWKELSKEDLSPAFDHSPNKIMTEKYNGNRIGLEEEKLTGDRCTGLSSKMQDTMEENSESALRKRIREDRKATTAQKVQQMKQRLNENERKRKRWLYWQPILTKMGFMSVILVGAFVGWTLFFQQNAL

[7] = target: T4, Tyrosine-protein phosphatase non-receptor type 9 (Homo sapiens, UniProt P43378); test: Inhibition of GST-tagged MEG2 (unknown origin) using phospho-EGFR Asp-Ala-Asp-Glu-Tyr[PO3H2]-Leu-Ile-Pro-Gln-Gln-Gly as substrate preincubated for 30 mins before substrate addition measured after 30 mins by phosphatase activity assay
T4 sequence (P43378 whole entry): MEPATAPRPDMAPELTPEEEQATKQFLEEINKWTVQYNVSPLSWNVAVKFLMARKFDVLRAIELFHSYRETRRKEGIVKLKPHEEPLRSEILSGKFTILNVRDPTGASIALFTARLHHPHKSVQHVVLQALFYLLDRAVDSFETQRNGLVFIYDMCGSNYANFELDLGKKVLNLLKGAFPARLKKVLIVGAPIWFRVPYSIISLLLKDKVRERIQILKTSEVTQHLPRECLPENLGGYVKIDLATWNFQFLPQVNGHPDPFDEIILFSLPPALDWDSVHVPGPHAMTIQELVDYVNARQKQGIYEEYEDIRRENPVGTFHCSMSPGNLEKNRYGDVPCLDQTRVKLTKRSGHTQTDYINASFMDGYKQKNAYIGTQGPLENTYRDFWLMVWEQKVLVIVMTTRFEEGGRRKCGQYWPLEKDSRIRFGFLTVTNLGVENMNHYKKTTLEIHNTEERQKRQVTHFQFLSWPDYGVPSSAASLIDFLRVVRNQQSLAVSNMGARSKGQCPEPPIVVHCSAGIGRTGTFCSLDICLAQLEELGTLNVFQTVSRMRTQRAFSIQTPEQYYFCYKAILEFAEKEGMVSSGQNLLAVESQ
Method in brief: (§2)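 GST-fusion phosphatase, purified in-house or commercial (MEG2 purchased). Enzyme and compound preincubated 30 min at room temperature in 25 mM Tris-HCl pH 7.4, 50 mM NaCl, 5 mM DTT, 2.5 mM EDTA. EGFR pTyr1018 peptide then added to 0.2 mM final and incubated 30 min at 30°C. Released phosphate read with Malachite Green at OD620 after 10 min. IC50 from 6 concentrations, three independent experiments.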

[8] = target: Receptor-type tyrosine-protein phosphatase F (Homo sapiens, UniProt P10586); test: Inhibition of GST-tagged LAR (unknown origin) using phospho-EGFR Asp-Ala-Asp-Glu-Tyr[PO3H2]-Leu-Ile-Pro-Gln-Gln-Gly as substrate preincubated for 30 mins before substrate addition measured after 30 mins by phosphatase activity assay; method in brief: as §1
Chain of Receptor-type tyrosine-protein phosphatase F (P10586 whole entry): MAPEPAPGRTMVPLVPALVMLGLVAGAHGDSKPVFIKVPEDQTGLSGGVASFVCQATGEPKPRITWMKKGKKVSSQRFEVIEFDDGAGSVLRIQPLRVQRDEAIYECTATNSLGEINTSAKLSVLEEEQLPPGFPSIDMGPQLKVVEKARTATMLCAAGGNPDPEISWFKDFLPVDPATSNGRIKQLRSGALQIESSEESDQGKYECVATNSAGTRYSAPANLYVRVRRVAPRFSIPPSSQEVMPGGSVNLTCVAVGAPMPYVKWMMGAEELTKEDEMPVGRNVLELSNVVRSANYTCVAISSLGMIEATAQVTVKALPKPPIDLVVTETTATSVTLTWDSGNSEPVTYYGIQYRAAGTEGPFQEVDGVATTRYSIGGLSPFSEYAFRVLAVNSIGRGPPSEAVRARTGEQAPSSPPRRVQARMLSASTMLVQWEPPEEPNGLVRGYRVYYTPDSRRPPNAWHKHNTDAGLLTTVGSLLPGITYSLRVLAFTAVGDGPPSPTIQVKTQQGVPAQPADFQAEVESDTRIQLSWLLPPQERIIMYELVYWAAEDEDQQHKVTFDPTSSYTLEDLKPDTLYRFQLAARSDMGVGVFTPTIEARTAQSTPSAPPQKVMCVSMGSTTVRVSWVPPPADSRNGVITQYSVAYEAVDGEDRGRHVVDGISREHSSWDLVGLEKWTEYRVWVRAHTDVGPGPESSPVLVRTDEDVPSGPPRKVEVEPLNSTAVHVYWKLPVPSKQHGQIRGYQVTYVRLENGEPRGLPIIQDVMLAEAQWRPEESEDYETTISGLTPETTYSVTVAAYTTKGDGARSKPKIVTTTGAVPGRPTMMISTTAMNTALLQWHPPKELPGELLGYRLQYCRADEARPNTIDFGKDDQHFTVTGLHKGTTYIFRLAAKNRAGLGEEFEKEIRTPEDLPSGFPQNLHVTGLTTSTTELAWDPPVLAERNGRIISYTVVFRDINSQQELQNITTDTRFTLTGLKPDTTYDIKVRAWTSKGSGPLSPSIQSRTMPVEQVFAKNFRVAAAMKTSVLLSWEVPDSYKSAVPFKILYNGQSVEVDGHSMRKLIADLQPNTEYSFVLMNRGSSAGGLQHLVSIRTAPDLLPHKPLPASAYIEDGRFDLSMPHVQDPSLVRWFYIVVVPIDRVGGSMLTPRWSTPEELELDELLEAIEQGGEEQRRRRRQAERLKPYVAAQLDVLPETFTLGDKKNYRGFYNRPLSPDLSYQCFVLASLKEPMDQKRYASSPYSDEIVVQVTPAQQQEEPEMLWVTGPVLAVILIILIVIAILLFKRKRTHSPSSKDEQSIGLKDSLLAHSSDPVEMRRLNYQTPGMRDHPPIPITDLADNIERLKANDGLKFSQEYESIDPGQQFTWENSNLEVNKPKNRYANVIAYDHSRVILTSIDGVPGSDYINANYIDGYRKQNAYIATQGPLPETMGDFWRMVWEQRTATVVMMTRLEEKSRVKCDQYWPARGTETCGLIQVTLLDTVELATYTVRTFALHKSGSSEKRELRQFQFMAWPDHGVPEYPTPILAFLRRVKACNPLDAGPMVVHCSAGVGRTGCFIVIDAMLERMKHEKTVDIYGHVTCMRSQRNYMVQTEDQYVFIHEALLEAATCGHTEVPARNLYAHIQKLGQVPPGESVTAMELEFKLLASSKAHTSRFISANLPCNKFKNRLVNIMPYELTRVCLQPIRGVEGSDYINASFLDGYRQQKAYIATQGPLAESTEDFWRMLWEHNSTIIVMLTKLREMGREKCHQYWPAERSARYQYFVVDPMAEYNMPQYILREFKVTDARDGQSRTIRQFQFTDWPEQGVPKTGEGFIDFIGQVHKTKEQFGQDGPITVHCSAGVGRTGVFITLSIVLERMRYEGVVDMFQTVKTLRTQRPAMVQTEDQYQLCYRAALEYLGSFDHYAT

[9] = target: T1, Tyrosine-protein phosphatase non-receptor type 11; test: Inhibition of wild type GST-tagged full-length SHP2 (unknown origin) using phospho-EGFR Asp-Ala-Asp-Glu-Tyr[PO3H2]-Leu-Ile-Pro-Gln-Gln-Gly as substrate preincubated for 30 mins before substrate addition measured after 30 mins by phosphatase activity assay
Method in brief: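 Wild-type full-length SHP2 was purified recombinant and run like the in-house GST-SHP2 assay. It was preincubated with compound 30 min at room temperature in Tris-HCl pH 7.4 buffer with NaCl, DTT and EDTA. Phospho-EGFR peptide was then added to 0.2 mM and incubated 30 min at 30°C, with Malachite Green read-out at OD620. Triplicates from one of three repeat experiments.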

[10] = target: T5, Tyrosine-protein phosphatase non-receptor type 1 (Homo sapiens, UniProt P18031); test: Inhibition of GST-tagged PTP1B (unknown origin) using phospho-EGFR Asp-Ala-Asp-Glu-Tyr[PO3H2]-Leu-Ile-Pro-Gln-Gln-Gly as substrate preincubated for 30 mins before substrate addition measured after 30 mins by phosphatase activity assay; method in brief: as §2
T5 sequence (P18031 whole entry): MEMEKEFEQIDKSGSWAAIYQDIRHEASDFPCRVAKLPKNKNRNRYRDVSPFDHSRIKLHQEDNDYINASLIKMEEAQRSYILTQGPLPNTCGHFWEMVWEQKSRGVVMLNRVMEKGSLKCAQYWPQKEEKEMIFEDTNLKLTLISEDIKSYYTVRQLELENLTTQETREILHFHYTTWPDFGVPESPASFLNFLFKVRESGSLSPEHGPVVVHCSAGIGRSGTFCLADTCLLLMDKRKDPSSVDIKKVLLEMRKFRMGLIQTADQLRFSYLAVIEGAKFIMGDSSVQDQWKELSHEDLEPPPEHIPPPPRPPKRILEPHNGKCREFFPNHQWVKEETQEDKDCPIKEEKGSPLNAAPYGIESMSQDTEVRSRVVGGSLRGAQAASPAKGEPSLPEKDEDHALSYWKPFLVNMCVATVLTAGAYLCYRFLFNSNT

Compound	IC50 [1]	IC50 [2]	IC50 [3]	IC50 [4]	IC50 [5]	IC50 [6]	IC50 [7]	IC50 [8]	IC50 [9]	IC50 [10]
Cc1coc2c1C(=O)C(=O)c1c-2ccc2c1CCCC2(C)C [TANSHINONE IIA]	2140 nM	2.59 µM								
Cc1coc2c1C(=O)C(=O)c1c-2ccc2c(C)cccc12 [TANSHINONE I]	1970 nM	2.57 µM								
Cc1cccc2c3c(ccc12)C1=C(C(=O)C3=O)[C@@H](C)CO1 [DIHYDROTANSHINONE I]	3670 nM	3.94 µM								
C[C@H]1COC2=C1C(=O)C(=O)c1c2ccc2c1CCCC2(C)C [CRYPTOTANSHINONE]	39500 nM	22.5 µM	41.4 µM	17.2 µM	23.9 µM	55.7 µM	59.4 µM	36.9 µM	45.2 µM	33.5 µM
